{"data": "Results of several laboratories", "target": "Serine/threonine-protein kinase PAK 6 (PAK6, Homo sapiens, UniProt Q9NQU5)", "note": "Protocols differ between the studies behind these lines."}
{"Structure (SMILES)": "O=C(c1ccc(Nc2nccc(-c3cc4ccccc4s3)n2)cc1)N1CCC(N2CCCC2)CC1", "effect on": "binding", "method": "competition with immobilised ligand", "concentration": "1 µM", "remaining binding [%]": 100}
{"Structure (SMILES)": "c1cncc(-c2cccc(Nc3nccc(NC4CCCCC4)n3)c2)c1", "effect on": "binding", "method": "competition with immobilised ligand", "concentration": "10 µM", "remaining binding [%]": 60}
{"Structure (SMILES)": "CN(C(=O)c1ccccc1)c1cc(N(C)c2ccc3c(c2)CCc2ccc(C(=O)NCCN4CCOCC4)cc2C3=O)ccc1F", "effect on": "cell-free assay", "method": "competition with immobilised ligand", "concentration": "1 µM", "remaining binding [%]": 100}
{"Structure (SMILES)": "F[C@@H]1CCN(c2nccc(-c3cnn4ncccc34)n2)C1", "effect on": "binding", "concentration": "1 µM", "remaining binding [%]": 100}
{"Structure (SMILES)": "c1ccc(N2CCN(Cc3nc4ccccc4[nH]3)CC2)nc1", "effect on": "cell-free assay", "method": "competition with immobilised ligand", "concentration": "1 µM", "remaining binding [%]": 100}
{"Structure (SMILES)": "O=C(NCCCN1CCOCC1)c1ccc(Nc2ncc(Cl)c(-c3ccc(Cl)s3)n2)cc1", "effect on": "binding", "method": "competition with immobilised ligand", "concentration": "1 µM", "remaining binding [%]": 74}
{"Structure (SMILES)": "CCN1CCN(Cc2ccc(C(=O)Nc3ccc(C)c(Oc4ccc5c(c4)CC(=O)N5)c3)cc2C(F)(F)F)CC1", "effect on": "binding", "method": "competition with immobilised ligand", "concentration": "1 µM", "remaining binding [%]": 100}
{"Structure (SMILES)": "CNC(=O)[C@@H]1CC[C@@H](n2c(-c3ccc4cnccc4c3)nc3ccc(C(=O)NCc4cccc(C(N)=O)c4)cc32)C1", "effect on": "binding", "method": "competition with immobilised ligand", "concentration": "1 µM", "remaining binding [%]": 100}
{"Structure (SMILES)": "CN(C)c1ncc(F)c(-c2cnn3ncccc23)n1", "effect on": "binding", "concentration": "1 µM", "remaining binding [%]": 100}
{"Structure (SMILES)": "CS(=O)(=O)N1CCCC(NC(=O)[C@H](CCC2CCCCC2)NC(=O)c2ccc(CNC(=O)c3cnc4ccccn34)cc2)C1 (some centres unmarked)", "effect on": "cell-free assay", "method": "competition with immobilised ligand", "concentration": "0.1 µM", "remaining binding [%]": 100}
{"Structure (SMILES)": "N[C@@H]1CCN(c2nccc(-c3cnn4ncccc34)n2)C1", "effect on": "binding", "concentration": "1 µM", "remaining binding [%]": 100}
{"Structure (SMILES)": "CN(C)C(=O)Cn1cc(-c2nc(C3(c4ccc(-c5cnc(N)nc5)cc4)CC3)no2)cn1", "effect on": "cell-free assay", "method": "competition with immobilised ligand", "concentration": "1 µM", "remaining binding [%]": 100}
{"Structure (SMILES)": "Nc1ncc2c(n1)-c1c([nH]c3ccc(C#CC4CC4)cc13)CCCC2", "effect on": "binding", "method": "competition with immobilised ligand", "concentration": "1 µM", "remaining binding [%]": 94}
{"Structure (SMILES)": "Cc1noc([C@H]2C[C@@H](c3ccc(C(F)(F)F)cc3)CN(C(=O)N3CCS(=O)(=O)C3)C2)n1", "effect on": "cell-free assay", "method": "competition with immobilised ligand", "concentration": "1 µM", "remaining binding [%]": 100}
{"Structure (SMILES)": "c1cnn2ncc(-c3ccnc(N4CCC45COC5)n3)c2c1", "effect on": "binding", "concentration": "1 µM", "remaining binding [%]": 81}
{"Structure (SMILES)": "O=C(Nc1c[nH]nc1C(=O)NC1CCNCC1)c1cc(F)cc(F)c1", "effect on": "binding", "method": "competition with immobilised ligand", "concentration": "1 µM", "remaining binding [%]": 100}
{"Structure (SMILES)": "C[C@H]1CCN(c2nccc(-c3cnn4ncccc34)n2)C1", "effect on": "binding", "concentration": "1 µM", "remaining binding [%]": 80}
{"Structure (SMILES)": "O=C(c1ccc(Nc2ncc(Cl)c(-c3cc4ccccc4s3)n2)cc1)N1CCC(N2CCCC2)CC1", "effect on": "binding", "method": "competition with immobilised ligand", "concentration": "1 µM", "remaining binding [%]": 62}
{"Structure (SMILES)": "CN(CCCC(F)(F)F)c1nccc(-c2cnn3ncccc23)n1", "effect on": "binding", "concentration": "1 µM", "remaining binding [%]": 100}
{"Structure (SMILES)": "O=C(NC[C@@H]1[C@H]2CN(C(=O)OCc3cc(C(F)(F)F)cc(C(F)(F)F)c3)C[C@@H]12)c1ccc2[nH]nnc2c1", "effect on": "cell-free assay", "method": "competition with immobilised ligand", "concentration": "1 µM", "remaining binding [%]": 93}
